Experimental data as given in ChEMBL document CHEMBL1914423, “New imidazo[2,1-b]thiazole derivatives: synthesis, in vitro anticancer evaluation, and in silico studies” (Eur J Med Chem, 2011).

Test: Antiproliferative activity against human A375P cells after 48 hrs by MTT assay
Assay type: functional, cell-based
Outline: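 A375P cells in DMEM with 10% FBS at 37 °C, 5% CO2. Seeded at 5×10³ cells/well, held 24 h, then treated with 12-point 3-fold serial dilutions for 48 h. Viability by MTT reduction. IC50 values are means of triplicate experiments.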

| Structure (SMILES) | IC50 |
| --- | --- |
| COc1cccc(-c2nc3sccn3c2-c2ccnc(NCCNC(=O)Nc3cc(C(F)(F)F)cc(C(F)(F)F)c3)n2)c1 | 4.3 µM |
| CNC(=O)c1cc(Oc2ccc(NC(=O)Nc3ccc(Cl)c(C(F)(F)F)c3)cc2)ccn1 [SORAFENIB] | 5.6 µM |
